Assay results collected from several papers.
Target: Bone morphogenetic protein receptor type-1A (BMPR1A, Homo sapiens, UniProt P36894)

The remaining activity of `CC(C)(C)c1nc(-c2cccc(NS(=O)(=O)c3c(F)cccc3F)c2F)c(-c2ccnc(N)n2)s1` is reported as 48% (enzyme activity, inhibitor, radiometric; 1 µM).
`Nc1cnc(N2CCc3cc(S(=O)(=O)Nc4c(F)cc(Cl)cc4F)cc(N4CCCC4=O)c32)nc1` gave a remaining binding of 91% (cell-free assay, competition with immobilised ligand; 1 µM).
`Nc1ncnc2occ(-c3ccc(NC(=O)Nc4cc(C(F)(F)F)ccc4F)cc3)c12` has a remaining signal of 100% (cell-free assay; 20 µM).
`Cc1noc([C@H]2C[C@@H](c3ccc(C(F)(F)F)cc3)CN(C(=O)N3CCS(=O)(=O)C3)C2)n1` gave a remaining binding of 100% (binding, competition with immobilised ligand; 1 µM).
`CC(C)(C)c1nc2c(s1)c1nc(N)ncc1c1ccc(NS(=O)(=O)c3c(F)cccc3F)c(F)c12` gave a remaining activity of 96% (enzyme activity, inhibitor, radiometric; 1 µM).
`Cc1sc(C(=O)NC2COC2)cc1-n1cc(NC(=O)Nc2c(F)cccc2Cl)cn1` has a remaining activity of 92.5% (enzyme activity, inhibitor; 10 µM).
The inhibition of `CCOc1cc(-c2nncn2C)ccc1Nc1ncc2cc(C)nc(NCC(C)(C)C)c2n1` is reported as at most 15% (cell-free assay, TR-FRET; 1 µM).
The remaining activity of `O=C(Nc1cnn(-c2csc(C(=O)NC3COC3)c2)c1)Nc1ccccc1Cl` is reported as 105% (enzyme activity, inhibitor; 5 µM).
`Cc1ccc(C(=O)Nc2ccc(CN3CCN(C)CC3)c(C(F)(F)F)c2)cc1C#Cc1cnc2cccnn12` gave a remaining activity of 97% (enzyme activity; 23.5 nM).
